Data as given in ChEMBL document CHEMBL1145081, “Effects of the substitution of Phe4 in the opioid peptide [D-Ala8]dynorphin A-(1-11)NH2” (J Med Chem, 2003).

How the values were obtained:
[1] = biological target: Kappa-type opioid receptor (Rattus norvegicus) (UniProt P34975); assay: Inhibition of Forskolin-Stimulated Adenylyl Cyclase in CHO cells expressing Opioid receptor kappa 1 at 10 uM relative to 100 nM Dyn A-(1-13)NH(2); type: functional, cell-based
In short: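 Same κ-CHO forskolin (50 μM, 40 min, 37°) cyclic AMP assay, with phosphodiesterase and peptidase inhibitors. Maximal percent inhibition by peptide at 10 μM, expressed relative to the inhibition given by 100 nM Dyn A-(1-13)NH2. Cyclic AMP counts corrected for recovery using a [14C]cyclic AMP tracer.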

Mu-type opioid receptor = Mu-type opioid receptor (Rattus norvegicus, UniProt P33535); assay: Binding affinity towards rat Opioid receptor mu 1 expressed in CHO cells of chinese hamster ovary was determined using [3H]DAMGO; type: cell-based
Sequence of Mu-type opioid receptor (P33535 whole entry): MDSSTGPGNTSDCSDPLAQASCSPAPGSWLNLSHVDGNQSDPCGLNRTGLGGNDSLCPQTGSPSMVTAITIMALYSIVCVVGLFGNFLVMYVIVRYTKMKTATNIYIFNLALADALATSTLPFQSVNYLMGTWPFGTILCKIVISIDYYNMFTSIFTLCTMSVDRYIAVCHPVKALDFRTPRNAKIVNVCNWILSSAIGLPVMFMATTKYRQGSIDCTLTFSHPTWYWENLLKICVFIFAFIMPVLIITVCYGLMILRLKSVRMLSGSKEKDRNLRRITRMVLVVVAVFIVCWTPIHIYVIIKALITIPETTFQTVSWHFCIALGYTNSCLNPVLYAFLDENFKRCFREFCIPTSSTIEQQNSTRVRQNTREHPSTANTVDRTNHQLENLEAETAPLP
In short: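 [3H]DAMGO displacement on cloned rat μ-opioid receptors stably expressed in CHO cells. Nonspecific binding defined with 10 μM unlabeled DAMGO. Peptidase inhibitors (10 μM bestatin, 30 μM captopril, 50 μM L-leucyl-L-leucine) and 3 mM Mg2+ included. Mean ± SEM, at least three separate assays.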

[2] = biological target: T1, Delta-type opioid receptor (Mus musculus, UniProt P32300); assay: Binding affinity towards mouse Opioid receptor delta 1 expressed in CHO cells of chinese hamster ovary was determined using [3H]-[…] as radioligand; type: cell-based
T1 sequence (P32300 whole entry): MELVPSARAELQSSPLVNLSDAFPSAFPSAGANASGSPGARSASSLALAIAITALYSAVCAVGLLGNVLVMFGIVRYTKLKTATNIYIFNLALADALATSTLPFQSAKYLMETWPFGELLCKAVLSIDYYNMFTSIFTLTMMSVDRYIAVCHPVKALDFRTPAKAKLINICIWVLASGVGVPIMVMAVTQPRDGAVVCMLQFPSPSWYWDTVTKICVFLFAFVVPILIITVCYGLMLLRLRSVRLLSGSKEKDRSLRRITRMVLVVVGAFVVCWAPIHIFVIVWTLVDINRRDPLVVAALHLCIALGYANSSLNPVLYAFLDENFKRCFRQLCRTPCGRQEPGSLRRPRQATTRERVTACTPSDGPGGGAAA
In short: (§1)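 Competition binding against [3H]DPDPE on cloned mouse δ-opioid receptors stably expressed in CHO cells. Nonspecific binding defined with 10 μM unlabeled DPDPE. Peptidase inhibitors present (10 μM bestatin, 30 μM captopril, 50 μM L-leucyl-L-leucine) plus 3 mM Mg2+. Mean ± SEM from at least three separate assays.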

[3] = biological target: T2, Kappa-type opioid receptor (Rattus norvegicus, UniProt P34975); assay: Inhibition of Forskolin-Stimulated Adenylyl Cyclase in CHO cells expressing Opioid receptor kappa 1; type: functional, cell-based
T2 sequence (P34975 whole entry): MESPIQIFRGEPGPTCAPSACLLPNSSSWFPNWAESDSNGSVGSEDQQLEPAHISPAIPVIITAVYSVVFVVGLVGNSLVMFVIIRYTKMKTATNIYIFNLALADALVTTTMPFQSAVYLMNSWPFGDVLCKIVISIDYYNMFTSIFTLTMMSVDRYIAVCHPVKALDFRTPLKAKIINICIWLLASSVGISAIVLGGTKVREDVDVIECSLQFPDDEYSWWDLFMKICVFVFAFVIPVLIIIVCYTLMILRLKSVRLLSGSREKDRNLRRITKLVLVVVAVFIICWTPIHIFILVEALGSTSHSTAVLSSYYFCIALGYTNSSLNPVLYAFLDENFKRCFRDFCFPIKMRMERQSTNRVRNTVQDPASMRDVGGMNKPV
In short: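 CHO cells stably expressing cloned rat κ-opioid receptors. Cultures incubated 40 min at 37° with 50 μM forskolin and varying peptide concentrations. Present: 50 μM RO20-1724 (phosphodiesterase inhibitor), plus 10 μM bestatin, 30 μM captopril and 50 μM L-leucyl-L-leucine. [3H]cyclic AMP counted, with [14C]cyclic AMP added for recovery correction. Mean ± SEM, generally n ≥ 3, some n = 2.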

[4] = biological target: T2, Kappa-type opioid receptor; assay: Binding affinity towards rat Opioid receptor kappa 1 expressed in CHO cells of chinese hamster ovary was determined using [3H]diprenorphine as radioligand; type: cell-based
In short: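 Cloned rat κ-opioid receptors stably expressed in CHO cells; affinity from competitive inhibition of [3H]diprenorphine binding. Nonspecific binding defined with 10 μM unlabeled Dyn A-(1-13)NH2. Assay buffer held 10 μM bestatin, 30 μM captopril, 50 μM L-leucyl-L-leucine and 3 mM Mg2+. Mean ± SEM, at least three separate assays.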

[5] = biological target: T3, Opioid receptors; mu/kappa/delta (Homo sapiens) (UniProt P41145+P41143+P35372); assay: Selectivity for kappa/Mu/Delta receptors was determined 1/1.7/90; type: protein assay
T3 sequence (P35372 whole entry, looked up): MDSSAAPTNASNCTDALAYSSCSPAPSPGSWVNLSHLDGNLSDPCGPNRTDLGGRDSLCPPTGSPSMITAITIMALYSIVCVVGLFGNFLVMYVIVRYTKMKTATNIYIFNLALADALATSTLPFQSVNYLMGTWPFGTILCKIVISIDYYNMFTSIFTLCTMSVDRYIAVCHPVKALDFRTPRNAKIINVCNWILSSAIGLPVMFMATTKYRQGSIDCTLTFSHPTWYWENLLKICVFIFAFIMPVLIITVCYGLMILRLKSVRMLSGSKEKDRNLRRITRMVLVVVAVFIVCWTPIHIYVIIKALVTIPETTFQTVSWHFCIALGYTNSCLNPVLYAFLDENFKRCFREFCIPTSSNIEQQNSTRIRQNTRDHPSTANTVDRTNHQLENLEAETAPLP
T3 sequence (P41143 whole entry, looked up): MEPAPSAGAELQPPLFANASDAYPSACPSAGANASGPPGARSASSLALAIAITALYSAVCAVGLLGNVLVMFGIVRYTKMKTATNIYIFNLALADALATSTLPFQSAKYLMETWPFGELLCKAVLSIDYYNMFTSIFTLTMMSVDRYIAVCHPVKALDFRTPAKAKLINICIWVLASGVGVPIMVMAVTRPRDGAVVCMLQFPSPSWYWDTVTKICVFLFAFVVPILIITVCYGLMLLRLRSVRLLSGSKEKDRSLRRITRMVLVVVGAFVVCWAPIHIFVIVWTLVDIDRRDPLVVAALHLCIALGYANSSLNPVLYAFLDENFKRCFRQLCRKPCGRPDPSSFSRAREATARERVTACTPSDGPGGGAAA
T3 sequence (P41145 whole entry, looked up): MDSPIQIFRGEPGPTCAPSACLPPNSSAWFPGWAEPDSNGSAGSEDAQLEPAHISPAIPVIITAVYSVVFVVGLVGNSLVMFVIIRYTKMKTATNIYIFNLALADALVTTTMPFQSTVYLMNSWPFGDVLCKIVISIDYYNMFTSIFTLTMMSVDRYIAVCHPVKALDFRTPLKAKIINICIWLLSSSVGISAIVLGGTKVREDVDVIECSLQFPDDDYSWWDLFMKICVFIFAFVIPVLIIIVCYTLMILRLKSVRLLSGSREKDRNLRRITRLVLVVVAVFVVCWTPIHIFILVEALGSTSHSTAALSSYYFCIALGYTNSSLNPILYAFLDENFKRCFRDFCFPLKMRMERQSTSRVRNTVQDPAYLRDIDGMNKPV

[6] = biological target: T3, Opioid receptors; mu/kappa/delta (Homo sapiens); assay: Selectivity for kappa/Mu/Delta receptors was determined; 1/14/>377; type: protein assay
[7] = biological target: T1, Delta-type opioid receptor; assay: Binding affinity towards mouse Opioid receptor delta 1 expressed in CHO cells of chinese hamster ovary was determined using [3H][…] as radioligand; type: cell-based; in short: as §1
[8] = biological target: T3, Opioid receptors; mu/kappa/delta (Homo sapiens); assay: Selectivity for kappa/Mu/Delta receptors was determined; 1/44/765; type: protein assay

Sequence of Kappa-type opioid receptor (Rattus norvegicus) (P34975 whole entry): as the sequence (P34975 whole entry) above

Compound	Max response [1]	Ki (Mu-type opioid receptor)	Ki [2]	EC50 [3]	Ki [4]	Ki (Mu-type opioid receptor; cho)	Ki ([2]; cho)	EC50 ([3]; cho)	also measured
CC(C)C[C@H](NC(=O)[C@]1(NC(=O)CNC(=O)CNC(=O)[C@@H](N)Cc2ccc(O)cc2)CCc2ccccc2C1)C(=O)N[C@@H](CCCN=C(N)N)C(=O)N[C@@H](CCCN=C(N)N)C(=O)N[C@H](C)C(=O)N[C@@H](CCCN=C(N)N)C(=O)N1CCC[C@H]1C(=O)N[C@@H](CCCCN)C(N)=O	74%								
CC(C)C[C@H](NC(=O)[C@@]1(NC(=O)CNC(=O)CNC(=O)[C@@H](N)Cc2ccc(O)cc2)CCc2ccccc2C1)C(=O)N[C@@H](CCCN=C(N)N)C(=O)N[C@@H](CCCN=C(N)N)C(=O)N[C@H](C)C(=O)N[C@@H](CCCN=C(N)N)C(=O)N1CCC[C@H]1C(=O)N[C@@H](CCCCN)C(N)=O	96%	32.9 nM	> 10000 nM	72.4 nM	0.89 nM				
CC(C)C[C@H](NC(=O)[C@H](CCc1ccccc1)NC(=O)CNC(=O)CNC(=O)[C@@H](N)Cc1ccc(O)cc1)C(=O)N[C@@H](CCCN=C(N)N)C(=O)N[C@@H](CCCN=C(N)N)C(=O)N[C@H](C)C(=O)N[C@@H](CCCN=C(N)N)C(=O)N1CCC[C@H]1C(=O)N[C@@H](CCCCN)C(N)=O	100%	47 nM	5570 nM	46.9 nM	1.73 nM				
CC(C)C[C@H](NC(=O)[C@@H](Cc1ccccc1)N(C)C(=O)CNC(=O)CNC(=O)[C@@H](N)Cc1ccc(O)cc1)C(=O)N[C@@H](CCCN=C(N)N)C(=O)N[C@@H](CCCN=C(N)N)C(=O)N[C@H](C)C(=O)N[C@@H](CCCN=C(N)N)C(=O)N1CCC[C@H]1C(=O)N[C@@H](CCCCN)C(N)=O	99%								Ki ratio [5]: kappa/mu/delta
CC(C)C[C@H](NC(=O)C1(NC(=O)CNC(=O)CNC(=O)[C@@H](N)Cc2ccc(O)cc2)Cc2ccccc2C1)C(=O)N[C@@H](CCCN=C(N)N)C(=O)N[C@@H](CCCN=C(N)N)C(=O)N[C@H](C)C(=O)N[C@@H](CCCN=C(N)N)C(=O)N1CCC[C@H]1C(=O)N[C@@H](CCCCN)C(N)=O	39%	364 nM	> 10000 nM		26.5 nM				Ki ratio [6]: kappa/mu/delta
CC(C)C[C@H](NC(=O)[C@@H](Cc1ccccc1)NC(=O)CNC(=O)CNC(=O)[C@@H](N)Cc1ccc(O)cc1)C(=O)N[C@@H](CCCN=C(N)N)C(=O)N[C@@H](CCCN=C(N)N)C(=O)N[C@H](C)C(=O)N[C@@H](CCCN=C(N)N)C(=O)N1CCC[C@H]1C(=O)N[C@@H](CCCCN)C(N)=O	100%					4.2 nM	6.57 nM	1.24 nM	Ki ([4]; cho): 0.11 nM
CC(C)C[C@H](NC(=O)[C@H](Cc1ccccc1)NC(=O)CNC(=O)CNC(=O)[C@@H](N)Cc1ccc(O)cc1)C(=O)N[C@@H](CCCN=C(N)N)C(=O)N[C@@H](CCCN=C(N)N)C(=O)N[C@H](C)C(=O)N[C@@H](CCCN=C(N)N)C(=O)N1CCC[C@H]1C(=O)N[C@@H](CCCCN)C(N)=O	73%	123 nM		515 nM	8.91 nM				Ki [7]: > 10000 nM
CC(C)C[C@H](NC(=O)[C@@](C)(Cc1ccccc1)NC(=O)CNC(=O)CNC(=O)[C@@H](N)Cc1ccc(O)cc1)C(=O)N[C@@H](CCCN=C(N)N)C(=O)N[C@@H](CCCN=C(N)N)C(=O)N[C@H](C)C(=O)N[C@@H](CCCN=C(N)N)C(=O)N1CCC[C@H]1C(=O)N[C@@H](CCCCN)C(N)=O	100%					3.24 nM	157 nM	36.5 nM	Ki ([4]; cho): 3.2 nM
CC(C)C[C@H](NC(=O)[C@@H](CCc1ccccc1)NC(=O)CNC(=O)CNC(=O)[C@@H](N)Cc1ccc(O)cc1)C(=O)N[C@@H](CCCN=C(N)N)C(=O)N[C@@H](CCCN=C(N)N)C(=O)N[C@H](C)C(=O)N[C@@H](CCCN=C(N)N)C(=O)N1CCC[C@H]1C(=O)N[C@@H](CCCCN)C(N)=O	95%				0.66 nM	13.7 nM	190 nM	5.2 nM	
CC(C)C[C@H](NC(=O)[C@]1(NC(=O)CNC(=O)CNC(=O)[C@@H](N)Cc2ccc(O)cc2)CCc2ccccc2C1)C(=O)N[C@@H](CCCNC(=N)N)C(=O)N[C@@H](CCCNC(=N)N)C(=O)N[C@H](C)C(=O)N[C@@H](CCCNC(=N)N)C(=O)N1CCC[C@H]1C(=O)N[C@@H](CCCCN)C(N)=O		88.3 nM	> 10000 nM	573 nM	9.54 nM				
CC(C)C[C@H](NC(=O)[C@H](Cc1ccccc1)N(C)C(=O)CNC(=O)CNC(=O)[C@@H](N)Cc1ccc(O)cc1)C(=O)N[C@@H](CCCN=C(N)N)C(=O)N[C@@H](CCCN=C(N)N)C(=O)N[C@H](C)C(=O)N[C@@H](CCCN=C(N)N)C(=O)N1CCC[C@H]1C(=O)N[C@@H](CCCCN)C(N)=O						1.03 nM	56.1 nM	3.56 nM	Ki ([4]; cho): 0.62 nM
CC(C)C[C@H](NC(=O)[C@@H]1Cc2ccccc2CN1C(=O)CNC(=O)CNC(=O)[C@@H](N)Cc1ccc(O)cc1)C(=O)N[C@@H](CCCNC(=N)N)C(=O)N[C@@H](CCCNC(=N)N)C(=O)N[C@H](C)C(=O)N[C@@H](CCCNC(=N)N)C(=O)N1CCC[C@H]1C(=O)N[C@@H](CCCCN)C(N)=O		206 nM	3590 nM	29.4 nM	4.69 nM				
CC(C)C[C@H](NC(=O)[C@@H]1Cc2ccccc2CN1C(=O)CNC(=O)CNC(=O)[C@@H](N)Cc1ccc(O)cc1)C(=O)N[C@@H](CCCN=C(N)N)C(=O)N[C@@H](CCCN=C(N)N)C(=O)N[C@H](C)C(=O)N[C@@H](CCCN=C(N)N)C(=O)N1CCC[C@H]1C(=O)N[C@@H](CCCCN)C(N)=O	91%								Ki ratio [8]: kappa/mu/delta
